TAAR1 agonist = human TAAR1 agonists, primary screen, Fluo-8 calcium fluorescence, CHO RD-HGA16 cells | Trace amine-associated receptor 1 (Homo sapiens), Q96RJ0 | vehicle wells 0%, saturating PEA agonist 100% | activation, % at 3 µM | 360,000 tested, 0.99% active | AID 624467, 2012;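 active = activation above the mean activation of all test compounds in the run plus 3 SD, cut at about 38% in these data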
Target sequence (Q96RJ0 whole entry, looked up): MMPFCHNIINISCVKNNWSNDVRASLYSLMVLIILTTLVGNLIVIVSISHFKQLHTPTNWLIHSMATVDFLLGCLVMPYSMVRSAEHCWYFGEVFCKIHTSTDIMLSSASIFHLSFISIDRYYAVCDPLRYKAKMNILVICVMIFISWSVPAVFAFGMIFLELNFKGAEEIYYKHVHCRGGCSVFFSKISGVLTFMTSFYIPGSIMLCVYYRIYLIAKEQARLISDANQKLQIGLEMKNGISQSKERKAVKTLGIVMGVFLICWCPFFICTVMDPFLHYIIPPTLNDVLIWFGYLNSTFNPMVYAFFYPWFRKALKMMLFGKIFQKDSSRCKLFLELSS
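Benchmarks: low control DMSO, high control PEA (EC100); System: CHO RD-HGA16 cells carrying human TAAR1 plus Gα16; Detection: Fluo-8 fluorescence, 5 s baseline then 140 s kinetic read; Schedule: 17-24 h plating, Fluo-8 75 min 37 °C, 30 min RT; Read-out basis: % activation from peak over basal fluorescence ratio, DMSO-to-PEA scaled.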
TRPML3 ag = human TRPML3 channel agonists, primary screen, cell-based, HEK293 TRPML3-YFP, Fluo-8 calcium fluorescence, 3 µM | Mucolipin-3 (Homo sapiens), Q8TDD5 | 100% = the carbachol control signal | activation, % at 3 µM | 220,000 tested, 0.29% active;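 active = activation above its plate's cutoff, the mean activation of the plate's test wells plus 3 SD, cut at about 12% in these data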
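Test system – HEK293 line with stable expression of human TRPML3-YFP channel · Control set – carbachol 87 µM final as high control (100%), DMSO as low control (0%) · Signal – Fluo-8 calcium dye fluorescence, ex 470-495, em 515-575 nm · Incubation – 1-h 37 °C dye load, 5-s basal, 120-s post-compound reads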
GPR7 antag = GPR7 receptor antagonists, primary screen, cell-based, fluorescence, single concentration; Neuropeptides B/W receptor type 1 (Homo sapiens), P48145; GPR7-expressing cells, fluorescence antagonist assay; inhibition, % at 4.4 µM; 290,000 tested, 1.1% active; AID 1861, 2009; in the data active = inhibition above about 16%, passing the limit was not always enough;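 also: cells stimulated with the agonist NPW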
Target sequence (P48145 whole entry, looked up): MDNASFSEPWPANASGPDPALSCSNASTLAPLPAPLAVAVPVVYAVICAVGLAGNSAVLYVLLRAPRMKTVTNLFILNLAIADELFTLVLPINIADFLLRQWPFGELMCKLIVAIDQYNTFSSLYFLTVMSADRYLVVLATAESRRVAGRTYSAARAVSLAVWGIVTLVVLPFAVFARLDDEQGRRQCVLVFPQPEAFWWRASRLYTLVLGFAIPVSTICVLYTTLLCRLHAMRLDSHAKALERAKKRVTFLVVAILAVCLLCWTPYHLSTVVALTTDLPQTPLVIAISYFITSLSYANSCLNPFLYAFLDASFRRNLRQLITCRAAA
zfTRPN1 agonist = zebrafish TRPN1 channel agonists, primary screen, cell-based, HEK293, calcium fluorescence. transient receptor potential cation channel N1 (TRPN1/NompC), Danio rerio. HEK293 zebrafish TRPN1-YFP, Fluo-8 calcium fluorescence; 100% = response to 87 µM carbachol. activation, % at 3 µM. 220,000 tested, 0.18% active. AID 1424, 2008;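 active = activation above its plate's cutoff, the mean activation of test wells on that plate plus 3 SD, cut at about 19% in these data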
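Material – zebrafish TRPN1-YFP in HEK293 cells · Doses – 3 µM single point · Schedule – dye 1 h 37 °C plus 30 min RT · Signal – Fluo-8 calcium fluorescence, excitation 470-495 nm, emission 515-575 nm · Read-out – % activation versus carbachol response · Control set – carbachol high, DMSO low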
LANA-H2A inh = blockers of LANA interaction with H2A/H2B – biochemical, FP readout, HTS, primary screen; Protein LANA1 (Human herpesvirus 8 type P (isolate GK18)), Q9QR71; cell-free LANA-H2A/H2B peptide, fluorescence polarization; inhibition, % (no concentration beside the values); 320,000 tested, 0.6% active; AID 2629, 2010; in the data active = inhibition mostly above about 10%, no sharp cut-off; inactive = mostly below about 6.7%
TAAR1 antagonist = human TAAR1 antagonists, primary screen, Fluo-8 calcium fluorescence, CHO RD-HGA16 cells. Trace amine-associated receptor 1 (Homo sapiens), Q96RJ0. antagonist. 360,000 tested, 1.5% active. AID 624466, 2012. inhibition, % at 3 µM;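 active = inhibition above a per-plate cutoff, the mean inhibition of test compounds on that plate plus 3 SD, cut at about 49% in these data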
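Assay system: RD-HGA16 CHO cells with stable hTAAR1 and Gα16 / Reagent: EC80 β-phenethylamine stimulus / Doses: 3 µM, single point / Timing: dye loading 75 min at 37 °C, then 30 min room temperature / Measured by: Fluo-8 intracellular calcium dye fluorescence, real-time kinetic reads / Controls: vehicle wells and EC80 agonist wells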
GPR7 antag conf = GPR7 receptor antagonists, confirmation, cell-based, fluorescence, single concentration | GPR7-expressing cells, calcium fluorescence antagonist mode | shares compounds with GPR7 antag | inhibition, % at 4.4 µM | 2,400 tested, 52% active; in the data active = inhibition above about 24%;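 also: stimulated with the GPR7 agonist NPW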
MCHR1 antagonist = MCHR1 antagonists in cells, counter-screen for GPR7 antagonist project, cell-based, fluorescence, human | shares compounds with GPR7 antag | MCHR1-expressing cells, fluorescence antagonist assay | inhibition, % at 4.4 µM | 2,400 tested, 62% active; in the data active = inhibition above about 22%
A number is an active result; - = inactive; . = not tested or not shown; ! = repeats disagree. Sampled rows, rich in hits. Any-hit rate of the full collection: about 3.4%.

SMILES	TAAR1 agonist	TRPML3 ag	GPR7 antag	zfTRPN1 agonist	LANA-H2A inh	TAAR1 antagonist	GPR7 antag conf	MCHR1 antagonist
CCN(CC)S(=O)(=O)c1ccc(NC(=O)Nc2cccc(C(F)(F)F)c2)cc1	-	-	27	-	-	-	41	57
CC(C)[C@H](NC(=O)C1CC1)C(=O)N1CCC[C@H]1C(=O)NCc1ccccc1	-	.	.	.	.	-	.	.
COC(=O)C1=C(C)N(Cc2ccc(C(F)(F)F)cc2)C(=NCc2ccccc2C(F)(F)F)NC1c1ccc(Cl)cc1 (stereo not given)	-	.	.	.	.	-	.	.
Nc1nc2c(ncn2[C@@H]2O[C@H](C(=O)N[C@@H](Cc3ccccc3)C(=O)NCC3CCCCC3)[C@@H](O)[C@H]2O)c(=O)[nH]1	-	.	.	.	.	-	.	.
Cc1cccc(N2CCN(S(=O)(=O)c3cc(-c4cc(C)no4)ccc3C)CC2C)c1 (stereo not given)	-	.	31	.	-	-	45	61
O=C1NC(=O)C(c2ccccc2)N1 (stereo not given)	-	.	.	.	.	-	.	.
COc1ccc(C2=NOC(Cn3nc(-c4ccccc4)cc3C(=O)NCc3cccc(Br)c3)C2)cc1 (stereo not given)	-	.	.	.	-	-	.	.
Cn1ncc2c(=O)[nH]nnc21	-	.	.	.	.	-	.	.
C[C@@H](C(=O)NC1CCCC1)N1C(=O)N2CCc3c([nH]c4ccccc34)[C@@]2(C)C1=O	-	.	26	.	-	-	-	-
CCN(CC)S(=O)(=O)c1ccc(N2Cc3ccccc3C2=N)cc1	-	-	22	-	-	-	-	-
Oc1ccc(O)c(/C(=N/Nc2ccccc2)c2ccccc2)c1	.	.	-	.	-	.	.	.
CCNNC(=O)C(O)(Cc1ccccc1)Cc1ccccc1	-	.	-	.	-	-	.	.
Cc1cccc2sc(N(CCCN(C)C)C(=O)c3ccc4ncsc4c3)nc12	-	.	26	.	-	-	39	29
CCc1ccc(Nc2n[n+](-c3ccccc3)c(-c3ccc(OCc4ccccc4)cc3)s2)cc1	-	.	68	.	-	-	53	59
O=c1c2cc(F)ccc2sn1-c1ccccc1Cl	-	.	.	.	.	-	.	.
C[C@@H]1ON(C)[C@H]2C[C@H]3c4[nH]c5c(-c6cc(Cl)cc(Cl)c6)cccc5c4CCN3C(=O)[C@@H]12	-	.	.	.	.	-	.	.
O=C(NC1CCCc2ccccc21)c1ccccc1 (stereo not given)	-	-	-	-	-	-	.	.
CC(=O)Nc1c2c3c(cccc3n(C)c1=O)C(=O)c1ccccc1-2	-	-	-	-	-	-	.	.
COC(=O)C1=C(C)N(C)C(=NCc2cc(OC)c(OC)c(OC)c2)NC1c1cccc(C(F)(F)F)c1 (stereo not given)	-	.	.	.	.	-	.	.
O=c1c2cc(NC(=S)NCCCN3CCC(Cc4ccccc4)CC3)ccc2nc2n1CCCCC2	-	-	22	-	-	-	52	73
O=C(CCS(=O)(=O)c1cccs1)Nc1ccc(C(=O)NCc2cccs2)cc1	-	-	-	-	-	-	.	.
FC(F)(F)c1cccc(Cn2c3[n+](c4ccc(C(F)(F)F)cc42)CCCCC3)c1	-	-	24.4	-	-	-	23.8	-
CSCCC(NC(=O)c1ccco1)C(=O)N1CCN(c2ccccc2O)CC1 (stereo not given)	-	.	.	.	-	-	.	.
CC1CCC(C(C)C)C(OC(=O)C[n+]2cc(-c3ccc(Cl)cc3)n3c2CCC3)C1 (stereo not given)	-	-	28	-	-	-	38	51
O=C(NCc1ccco1)c1cc(-c2ccccc2)on1	-	-	-	-	-	-	.	.
SMILES	TAAR1 agonist	TRPML3 ag	GPR7 antag	zfTRPN1 agonist	LANA-H2A inh	TAAR1 antagonist	GPR7 antag conf	MCHR1 antagonist
C#CCN1CC(COc2ccccc2)Oc2cccc(Oc3ccc(OC)cc3)c2S1(=O)=O (stereo not given)	-	.	.	.	.	-	.	.
Cc1ccc(CC(=O)Nc2ccncc2)cc1	-	-	33.3	-	-	-	-	39.8
COc1ccc(CCNC(=O)N2c3ccccc3Sc3ccccc32)cc1	-	-	42	-	-	-	45	77
COc1cc(/C=N/NC(=O)c2nnn(-c3nonc3N)c2C(C)C)ccc1O	-	.	-	.	-	-	.	.
O=C(O)CCn1c(=O)[nH]c(=O)n(CCC(=O)O)c1=O	-	-	24.2	-	-	-	-	-
OC[C@@H]1CN(CCN2CCOCC2)C[C@H](n2cnc3c(NCc4ccc(F)cc4)ncnc32)O1	-	.	.	.	.	-	.	.
O=c1[nH]c(=S)[nH]c2c1CN(Cc1ccc(F)cc1)CC2	-	.	30	.	-	-	-	-
Cc1cc(C(C)(C)C)cc(C)c1Cn1c2[n+](c3ccc(C(F)(F)F)cc31)CCCCC2	-	-	32.7	-	-	-	29.5	31.8
COc1ccccc1/C=C(/C#N)C(=O)O	-	-	-	-	-	-	-	-
O=C(c1ccccc1-c1ccccc1)N1CCN(c2ccccn2)CC1	-	-	26.5	-	-	-	-	23.6
CNC(=O)c1ccccc1C1(O)c2ccccc2CCc2ccccc21	-	.	.	.	.	-	.	.
CCOC(=O)c1c(C)n(OCc2ccccc2)c2ccc3c(no[n+]3[O-])c12	-	-	-	-	-	-	.	.
C=CC(=O)Nc1ccc(N(C)c2ccnc(Nc3ccc(N4CCN(C)CC4)cc3)n2)cc1	-	.	.	.	.	-	.	.
COc1ccc(C(=O)Nc2nnc(S(=O)(=O)N(C)Cc3ccccc3)s2)cc1	-	.	41	.	-	-	-	31
O=C1CCC(NC(=O)Cc2ccccc2)C(=O)N1 (stereo not given)	-	.	.	.	.	-	.	.
COc1cc(NC(=O)COc2ccc(-n3ccnc3)cc2)cc(OC)c1	-	-	-	-	-	-	.	.
O=C(/C=C/c1ccc([N+](=O)[O-])s1)N1CCN(c2ccccc2)CC1	-	.	26.0	.	-	-	-	-
Cc1ccc2sc(N(CCCN(C)C)C(=O)c3ccc(Br)s3)nc2c1C	-	-	41	-	-	-	51	56
Cc1cc(C)c(S(=O)(=O)NC2CC(C)(C)NC(C)(C)C2)cc1C	-	.	100.6	.	-	-	-	-
NS(=O)(=O)c1ccc(CCNCc2cc(Cl)ccc2OCc2ccccc2)cc1	-	.	28	.	-	-	27	57
